Tests used:
[1] = molecular target: T1, Adenosine receptor A1 (Homo sapiens, UniProt P30542); assay: Displacement of [3H]CCPA from human adenosine A1 receptor expressed in CHO cells; type: cell-based
T1 sequence (P30542 whole entry): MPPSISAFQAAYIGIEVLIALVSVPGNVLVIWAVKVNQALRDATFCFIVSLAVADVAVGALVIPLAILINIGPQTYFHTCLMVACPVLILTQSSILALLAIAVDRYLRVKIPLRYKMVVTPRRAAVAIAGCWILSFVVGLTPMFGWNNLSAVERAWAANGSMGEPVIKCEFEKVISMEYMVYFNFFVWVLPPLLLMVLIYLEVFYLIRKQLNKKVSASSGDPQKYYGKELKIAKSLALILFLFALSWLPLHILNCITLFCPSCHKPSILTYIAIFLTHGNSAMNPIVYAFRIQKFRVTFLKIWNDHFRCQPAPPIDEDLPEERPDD
In short: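 Membranes from CHO cells stably expressing human A1 receptor (1000 g spin to clear nuclei, then 100,000 g pellet, stored -80 °C in binding buffer). Competition binding with 1 nM [3H]CCPA; nonspecific binding defined with 1 mM theophylline. Ki calculated from competition curves.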

[2] = molecular target: Adenosine receptor A2a (Homo sapiens, UniProt P29274); assay: Displacement of [3H]NECA from human adenosine A2A receptor expressed in CHO cells; type: cell-based
Chain of Adenosine receptor A2a (P29274 whole entry): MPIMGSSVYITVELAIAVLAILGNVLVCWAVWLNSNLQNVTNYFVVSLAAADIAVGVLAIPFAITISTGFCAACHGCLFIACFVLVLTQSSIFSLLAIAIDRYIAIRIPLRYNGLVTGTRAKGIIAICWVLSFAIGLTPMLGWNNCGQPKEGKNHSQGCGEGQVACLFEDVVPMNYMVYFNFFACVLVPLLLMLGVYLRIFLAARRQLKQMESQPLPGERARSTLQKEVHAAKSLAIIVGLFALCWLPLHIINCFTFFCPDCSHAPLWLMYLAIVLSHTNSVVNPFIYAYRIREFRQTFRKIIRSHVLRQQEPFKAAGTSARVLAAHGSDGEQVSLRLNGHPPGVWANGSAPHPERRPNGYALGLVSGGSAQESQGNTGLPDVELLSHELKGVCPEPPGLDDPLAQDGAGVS
In short: (§1)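 CHO cells stably expressing human receptor; membranes from a two-step spin (1000 g, then 100,000 g), resuspended in binding buffer, stored -80 °C. Competition with [3H]NECA at 30 nM (A2A) or 10 nM (A3); nonspecific binding defined with […]. Ki derived from competition experiments.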

[3] = molecular target: T2, Adenosine receptor A3 (Homo sapiens, UniProt P0DMS8); assay: Displacement of [3H]NECA from human adenosine A3 receptor expressed in CHO cells; type: cell-based; in short: as §1
T2 sequence (P0DMS8 whole entry): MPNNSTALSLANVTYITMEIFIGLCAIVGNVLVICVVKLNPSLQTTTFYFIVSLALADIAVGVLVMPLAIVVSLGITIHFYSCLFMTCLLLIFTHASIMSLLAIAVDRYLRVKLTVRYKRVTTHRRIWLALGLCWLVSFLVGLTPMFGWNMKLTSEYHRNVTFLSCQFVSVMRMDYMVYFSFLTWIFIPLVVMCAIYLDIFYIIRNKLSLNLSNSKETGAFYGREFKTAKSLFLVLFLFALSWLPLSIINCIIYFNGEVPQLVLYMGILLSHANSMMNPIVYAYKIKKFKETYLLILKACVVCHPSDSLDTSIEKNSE

[4] = molecular target: T3, Adenosine receptor A2b (Homo sapiens, UniProt P29275); assay: Antagonist activity at human adenosine A2B receptor expressed in CHO cells assessed as inhibition of NECA-stimulated adenylyl cyclase activity; type: functional, cell-based
T3 sequence (P29275 whole entry): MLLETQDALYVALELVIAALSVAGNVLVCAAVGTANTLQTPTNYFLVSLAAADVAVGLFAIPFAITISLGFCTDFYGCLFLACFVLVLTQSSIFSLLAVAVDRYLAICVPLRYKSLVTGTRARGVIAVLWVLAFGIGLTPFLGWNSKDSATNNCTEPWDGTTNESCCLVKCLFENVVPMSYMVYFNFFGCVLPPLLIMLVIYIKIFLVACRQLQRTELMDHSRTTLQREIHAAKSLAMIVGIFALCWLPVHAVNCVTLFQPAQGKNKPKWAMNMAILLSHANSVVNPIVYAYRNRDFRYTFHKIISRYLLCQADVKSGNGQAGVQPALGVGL
In short: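 Membranes from CHO cells stably transfected with human A2B receptor, prepared by a single high-speed centrifugation of the homogenate, resuspended in 50 mM Tris/HCl pH 7.4 and used at once. Inhibition of NECA-stimulated adenylyl cyclase activity measured; IC50 converted to Ki by Cheng-Prusoff equation.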

| Compound | Ki [1] | Ki [2] | Ki [3] | Ki [4] |
| --- | --- | --- | --- | --- |
| Nc1ncnc2c1ncn2C1CCCC1 | 10 µM | 1.8 µM | 13 µM | > 30 µM |
| CCn1cnc2c(N)ncnc21 | 7.4 µM | 2.2 µM | > 100 µM | > 30 µM |
| Nc1ncnc2c1ncn2CCCO | > 100 µM | 3.9 µM | > 100 µM | > 30 µM |
| CC(C)n1c(Br)nc2c(N)ncnc21 | 0.83 µM | 0.074 µM | 15 µM | 1.1 µM |
| Nc1ncnc2ncn(CCCO)c12 | > 100 µM | > 100 µM | > 100 µM | > 30 µM |
| CC(C)n1cnc2ncnc(N)c21 | 20 µM | 12 µM | > 100 µM | > 30 µM |
| CCCn1cnc2ncnc(N)c21 | > 100 µM | 18 µM | > 100 µM | > 30 µM |
| Cn1cnc2ncnc(N)c21 | > 100 µM | > 100 µM | > 100 µM | > 30 µM |
| CCCCn1cnc2c(N)ncnc21 | > 100 µM | 7.8 µM | > 100 µM | > 30 µM |
| Nc1ncnc2c1nc(Br)n2C1CCCC1 | 1 µM | 1.9 µM | 4.2 µM | 0.86 µM |
| CCn1cnc2ncnc(N)c21 | > 100 µM | 30 µM | > 100 µM | > 30 µM |
| Nc1ncnc2c1ncn2C1CCC1 | 8.7 µM | 4.8 µM | 33 µM | 17 µM |
| CCC(C)n1cnc2c(N)ncnc21 (stereo unspecified) | 34 µM | 16 µM | > 100 µM | 19 µM |
| Nc1ncnc2ncn(CCO)c12 | > 100 µM | > 100 µM | > 100 µM | > 30 µM |
| CCn1c(Br)nc2c(N)ncnc21 | 0.28 µM | 0.052 µM | 28 µM | 0.84 µM |
| Nc1ncnc2c1ncn2C1CC1 | > 100 µM | 2.3 µM | > 100 µM | > 30 µM |
| CC(C)Cn1cnc2ncnc(N)c21 | > 100 µM | > 100 µM | > 100 µM | > 30 µM |
| Nc1ncnc2c1nc(Br)n2CCO | 1.5 µM | 0.62 µM | > 100 µM | 2.8 µM |
| CC(C)Cn1c(Br)nc2c(N)ncnc21 | 4.9 µM | 6 µM | 15 µM | 4.2 µM |
| Nc1ncnc2c1nc(Br)n2C1CCCCCC1 | > 100 µM | > 100 µM | > 100 µM | > 30 µM |
| Nc1ncnc2ncn(CC(O)CO)c12 (stereo unspecified) | > 100 µM | > 100 µM | > 100 µM | > 30 µM |
| CCCn1cnc2c(N)ncnc21 | 9.4 µM | 9.6 µM | ≥ 100 µM | 1.7 µM |

| Compound | Ki [1] | Ki [2] | Ki [3] | Ki [4] |
| --- | --- | --- | --- | --- |
| CCC(C)n1cnc2ncnc(N)c21 (stereo unspecified) | > 100 µM | > 100 µM | > 100 µM | > 30 µM |
| Nc1ncnc2c1nc(Br)n2CCCO | 1 µM | 0.085 µM | 3.2 µM | 5.1 µM |
| CC(O)Cn1cnc2ncnc(N)c21 (stereo unspecified) | > 100 µM | > 100 µM | > 100 µM | > 30 µM |
| CC(O)Cn1c(Br)nc2c(N)ncnc21 (stereo unspecified) | 2.9 µM | 1.1 µM | ≥ 100 µM | 0.64 µM |
| CC(C)Cn1cnc2c(N)ncnc21 | > 100 µM | > 100 µM | > 100 µM | > 30 µM |
| CC(O)Cn1cnc2c(N)ncnc21 (stereo unspecified) | 29 µM | 3.1 µM | > 100 µM | > 30 µM |
| CCCCn1c(Br)nc2c(N)ncnc21 | 3.2 µM | 0.73 µM | > 100 µM | 5.6 µM |
| CCCn1c(Br)nc2c(N)ncnc21 | 1.1 µM | 0.3 µM | ≥ 100 µM | 0.2 µM |
| C=CCn1c(Br)nc2c(N)ncnc21 | 8.4 µM | 0.73 µM | 20 µM | 4.6 µM |
| C=CCCn1c(Br)nc2c(N)ncnc21 | 4.9 µM | 1.6 µM | > 100 µM | > 30 µM |
| CCC(C)n1c(Br)nc2c(N)ncnc21 (stereo unspecified) | 3.1 µM | 0.39 µM | 15 µM | 1.2 µM |
| Cn1c(Br)nc2c(N)ncnc21 | 0.57 µM | 0.12 µM | > 100 µM | 0.72 µM |
| C=CCCn1cnc2c(N)ncnc21 | > 100 µM | 8.5 µM | > 100 µM | > 30 µM |
| Nc1ncnc2c1nc(Br)n2C1CCC1 | 2.2 µM | 0.66 µM | 6.2 µM | 4.1 µM |
| Nc1ncnc2c1nc(Br)n2C1CCCCC1 | 4.6 µM | 15 µM | 11 µM | > 30 µM |
| Nc1ncnc2c1ncn2C1CCCCCC1 | > 100 µM | 11 µM | > 100 µM | > 30 µM |
| Nc1ncnc2c1ncn2C1CCCCC1 | > 100 µM | > 100 µM | > 100 µM | > 30 µM |
| Nc1ncnc2nc(Br)[nH]c12 | 33 µM | 3.2 µM | > 10 µM | > 30 µM |
| Cn1cnc2c(N)ncnc21 | 12 µM |  | > 100 µM | > 30 µM |
| CC(C)n1cnc2c(N)ncnc21 | 4.3 µM | 4.1 µM | > 100 µM | 16 µM |
| Nc1ncnc2c1ncn2CCO | 29 µM | 11 µM | > 100 µM | > 30 µM |

Source: ChEMBL document CHEMBL1153377, “8-Bromo-9-alkyl adenine derivatives as tools for developing new adenosine A2A and A2B receptors ligands” (Bioorg Med Chem, 2009)
